Active and inactive are the calls of the source. The rule behind the calls is not given here.
Tests used:
Mus musculus [1] = assay: Anticonvulsant activity in CF1 mouse assessed as inhibition of maximal electroshock-induced seizures at 300 mg/kg, ip after 0.5 hrs; type: functional, organism-based; design: dose 300 mg/kg
Summary of the method: (§1)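 Male albino CF#1 mice (18–25.5 g), compound suspended in 0.5% methylcellulose, given ip 0.5 h or 4 h before test. Eyes treated with 0.5% tetracaine HCl in saline; corneal-type MES at 60 Hz, 50 mA for 0.2 s; protection scored as animals protected/tested.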

Mus musculus [2] = assay: Anticonvulsant activity in CF1 mouse assessed as inhibition of maximal electroshock-induced seizures at 300 mg/kg, ip after 4 hrs; type: functional, organism-based; design: dose 300 mg/kg; summary of the method: as §1
Pseudomonas aeruginosa = assay: Antibacterial activity against Pseudomonas aeruginosa ATCC 27853 after 24 hrs by broth microdilution method; type: functional; settings: ATCC 27853, 24 h
Summary of the method: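 Broth microdilution in Mueller Hinton broth; compound stocks in DMSO, diluted into test medium. Plates incubated at 35 °C and read visually after 24 h. MIC taken as lowest concentration preventing visible growth. Ampicillin reference.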

Rattus norvegicus [3] = assay: Neurotoxicity in Sprague-Dawley rat at 30 mg/kg, ip after 0.5 hrs by rotarod test; type: toxicity, organism-based; design: dose 30 mg/kg, route intraperitoneal; settings: in vivo
Rattus norvegicus [4] = assay: Neurotoxicity in Sprague-Dawley rat at 30 mg/kg, ip after 1 hr by rotarod test; type: toxicity, organism-based; design: dose 30 mg/kg, route intraperitoneal; settings: in vivo
Rattus norvegicus [5] = assay: Anticonvulsant activity in Sprague-Dawley rat assessed as inhibition of maximal electroshock-induced seizures at 30 mg/kg, po after 2 hrs; type: functional, organism-based; design: dose 30 mg/kg
Summary of the method: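 Male albino Sprague-Dawley rats (105–130 g) given a single oral 30 mg/kg dose suspended in 0.5% methylcellulose; MES (60 Hz, 150 mA, 0.2 s, tetracaine-anesthetized eyes) at 0.25, 0.5, 1, 2 and 4 h; 4 rats per time point; scored protected/tested.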

Mus musculus [6] = assay: Neurotoxicity in CF1 mouse assessed as hyperactivity at 300 mg/kg, ip after 0.5 hrs by rotarod test; type: toxicity, organism-based; design: dose 300 mg/kg, route intraperitoneal; settings: in vivo
Rattus norvegicus [7] = assay: Anticonvulsant activity in Sprague-Dawley rat assessed as inhibition of maximal electroshock-induced seizures at 30 mg/kg, ip; type: functional, organism-based; design: dose 30 mg/kg
Mus musculus [8] = assay: Neurotoxicity in CF1 mouse at 30 mg/kg, ip after 0.5 hrs by rotarod test; type: toxicity, organism-based; design: dose 30 mg/kg, route intraperitoneal; settings: in vivo
Summary of the method: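 Male albino CF#1 mice (18–25.5 g) dosed ip with compound suspended in 0.5% methylcellulose, 0.5 h or 4 h before testing; neurotoxicity assessed by rotarod, scored as number toxic/number tested.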

Mus musculus [9] = assay: Neurotoxicity in CF1 mouse assessed as time to peak effect at 150 mg/kg, ip after 1 to 2 hrs by rotarod test; type: toxicity, organism-based; design: dose 150 mg/kg, route intraperitoneal; settings: in vivo
Rattus norvegicus [10] = assay: Neurotoxicity in Sprague-Dawley rat at 30 mg/kg, po after 0.25 hrs by rotarod test; type: toxicity, organism-based; design: dose 30 mg/kg, route oral; settings: in vivo
Mus musculus [11] = assay: Anticonvulsant activity in ip dosed CF1 mouse assessed as inhibition of ScM-induced seizures after 5 hrs; type: functional
Rattus norvegicus [12] = assay: Anticonvulsant activity in rat assessed as inhibition of hippocampal kindle-stimulated seizures at 300 mg/kg, ip; type: functional, organism-based; design: dose 300 mg/kg; settings: Hippocampus
Summary of the method: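 Hippocampal kindled rat model; single animal given 300 mg/kg ip.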

Rattus norvegicus [13] = assay: Anticonvulsant activity in Sprague-Dawley rat assessed as time to peak effect for inhibition of maximal electroshock-induced seizures at 30 mg/kg, ip; type: functional; settings: route intraperitoneal
Rattus norvegicus [14] = assay: Neurotoxicity in Sprague-Dawley rat assessed as time to peak effect at 10 to 30 mg/kg, ip after 0.25 to 4 hrs by rotarod test; type: toxicity, organism-based; design: route intraperitoneal; settings: in vivo

CC(C)CC(=O)OC(Cn1ccnc1)c1ccc2ccccc2c1 (stereo not given)
inhibition (Mus musculus [1]): Active | inhibition (Mus musculus [2]): Active | MIC (Pseudomonas aeruginosa): > 1020 µg/mL | Activity (Rattus norvegicus [3]): Non-toxic | Activity (Rattus norvegicus [4]): Non-toxic | inhibition (Rattus norvegicus [5]): inactive | Activity (Mus musculus [6]): Toxic | inhibition (Rattus norvegicus [7]): Active | Activity (Mus musculus [8]): Non-toxic | Activity (Mus musculus [9]): Not Active | Activity (Rattus norvegicus [10]): Non-toxic | ED50 (Mus musculus [11]): > 138 mg/kg | inhibition (Rattus norvegicus [12]): inactive | Time (Rattus norvegicus [13]): 0.5 h | Activity (Rattus norvegicus [14]): Non-toxic

Reference: ChEMBL document CHEMBL1156239, “Synthesis, anticonvulsant and antimicrobial activities of some new 2-acetylnaphthalene derivatives” (Bioorg Med Chem, 2010)
